Article PMC7549103 (ACS Medicinal Chemistry Letters, 2020)

Experiments:
eLogD7.4 = format: physicochemical; conditions: pH 7.4
[1] = Retest of activity over time; format: physicochemical
MOLT-4 cells [2] = assay: Cellular viability assay, MOLT-4 cells; format: cell-based, human
Outline: (§1)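 MOLT-4 is used as the BCL-XL-dependent human cancer cell line, and RS4;11 as the BCL-2-dependent line. Test compounds were tested in both lines in parallel.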

RS4;11 cells = assay: Cellular viability assay, RS4; format: cell-based; conditions: Homo sapiens, RS4-11, 48 h, read-out: RS4;11 EC50
Outline: as §1

[3] = Single dose pharmacokinetics in rats; format: in vivo, Sprague-Dawley rats; conditions: rat, single oral dose of 5 mg/kg
GST-BCL-XL = GST-BCL-XL (Homo sapiens, UniProt Q07817); format: binding; conditions: BCL-XL TR-FRET Ki ratio
Chain of GST-BCL-XL (Q07817 whole entry): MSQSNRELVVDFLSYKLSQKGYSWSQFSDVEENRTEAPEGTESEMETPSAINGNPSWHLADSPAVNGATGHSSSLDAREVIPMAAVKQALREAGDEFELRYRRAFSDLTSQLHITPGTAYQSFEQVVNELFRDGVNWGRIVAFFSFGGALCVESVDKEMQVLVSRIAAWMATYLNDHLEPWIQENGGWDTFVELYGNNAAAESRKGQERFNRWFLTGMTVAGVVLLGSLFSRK

MOLT-4 cells [4] = conditions: cytochrome c release, caspase-3/-7 activation, Annexin-V staining; cited from earlier work

O=C(O)c1csc(N2CCc3cccc(C(=O)Nc4nc5ccccc5s4)c3C2)n1 [Compound 2]
eLogD7.4 (eLogD7.4): 3.02

O=C(O)c1cccc(N2CCc3cccc(C(=O)Nc4nc5ccccc5s4)c3C2)n1 [Compound 3]
chromatographic logD (eLogD7.4): 2.85

O=C(Nc1nc2ccccc2s1)c1cccc2c1CN(c1ccc(-c3ccn(Cc4ccccc4)c3)c(C(=O)O)n1)CC2 [Compound 5]
stability on storage (activity upon retest over time) [1]: lost activity upon retest over time

O=C(Nc1nc2ccccc2s1)c1cccc2c1CN(c1ccc(-c3cnn(Cc4ccccc4)c3)c(C(=O)O)n1)CC2 [Compound 6]
EC50 (MOLT-4 cells [2]; Homo sapiens, MOLT-4, 48 h, read-out: MOLT-4 EC50, 10% HS, 48 hours): > 5 µM

Cc1c(-c2ccc(N3CCc4cccc(C(=O)Nc5nc6ccccc6s5)c4C3)nc2C(=O)O)cnn1Cc1ccccc1 [Compound 10]
activity in cells (in words) (MOLT-4 cells [2]; MOLT-4 (and RS4;11) cells, 10% human serum): low micromolar activity | EC50 (RS4;11 cells): > 5 µM | Cmax-coverage (total drug exposure) of the cellular EC50 [3]: approximately 3 fold

Cc1nn(Cc2ccccc2)c(C)c1-c1ccc(N2CCc3cccc(C(=O)Nc4nc5ccccc5s4)c3C2)nc1C(=O)O [Compound 11]
improvement in target affinity relative to parent 6 (GST-BCL-XL): ~11 fold

Cc1c(-c2ccc(N3CCc4cccc(C(=O)Nc5nc6ccccc6s5)c4C3)nc2C(=O)O)cnn1CC12CC3CC(CC(C3)C1)C2 [Compound 13]
in vitro efficacy against MOLT-4, fold more potent than A-1155463 (1) (MOLT-4 cells [2]; 10% HS): 20 fold | mechanism-based effects in MOLT-4 cells (MOLT-4 cells [4]): disrupted BCL-XL:BIM complexes and induced classical features of apoptosis
